Measurements as given in ChEMBL document CHEMBL1125800, “Design of potent linear PAF antagonists” (J Med Chem, 1991).

Experiments:
Type in all cases: functional
[1] = organism: Oryctolagus cuniculus; test: In vitro inhibition of platelet aggregation (rabbit) induced by PAF
Procedure, shortened: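 Aggregation of platelet-rich plasma, obtained by spinning blood at 250 g for 10 min at 4 °C. The PRP was diluted with platelet-poor plasma (3000 g, 10 min) to […]. Aggregation was triggered with C18-PAF at 1.5 × 10⁻⁸ M and read on an aggregometer. IC50 was taken by linear regression from one curve of ≥4 concentrations, each the mean of 1–3 experiments.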

[2] = system: Rattus norvegicus; test: In vivo inhibition of PAF induced hypotension in rats after intravenous administration.; conditions: read-out: ID50 (the source's name)
Procedure, shortened: (§1)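 Male Sprague-Dawley rats (180–220 g) were anesthetized with pentobarbital (50 mg/kg ip), with carotid blood pressure recorded. Compound was given iv in saline (1 mL/kg) via a femoral vein 3 min before PAF (0.5 µg/kg iv). Controls received vehicle. Percent inhibition of hypotension versus controls gave ID50 by linear regression over ≥4 doses, each the mean of ≥2 experiments.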

[3] = system: Rattus norvegicus; test: In vivo inhibition of PAF induced hypotension in rats after intravenous administration; conditions: read-out: ID50 (the source's name); procedure, shortened: as §1

IC50 ([1]; Oryctolagus cuniculus)	SMILES	ED50 [2]	IC50 [1]	ED50 [3]
150 nM	CCCCCCCCCCCCCCCCCNC(=O)OCCSCCOC(=O)N(Cc1cccc[n+]1CC)C(=O)C(C)(C)C.[I-]	0.33 mg/kg		
72 nM	CCCCCCCCCCCCCCCNC(=O)OCC1CCC(COC(=O)N(Cc2cccc[n+]2CC)C(C)=O)O1.[I-] (centres undefined)	0.098 mg/kg		
17 nM	CCCCCCCCCCCCCCCCCNC(=O)OCCOCCOC(=O)N(Cc1cccc[n+]1CC)C(C)=O			
1700 nM	CC[n+]1ccccc1CN(C(C)=O)C(=O)OCCOCCOC(=O)C(C)(C)C.[I-]	> 5 mg/kg		
8700 nM	CCCCCCCCCCCCCCCCCNC(=O)OCCSCCOC(=O)N(Cc1cccc[n+]1CC)C(=O)CCCCCCCCCCCCCCC.[I-]	> 5 mg/kg		
18 nM	CCCCCCCCCCCCCCCCCCNC(=O)OCCOCCOC(=O)N(Cc1cccc[n+]1CC)C(C)=O.[I-]	0.019 mg/kg		
22 nM	CCCCCCCCCCCCCCCCCCOCCOCCOC(=O)N(Cc1cccc[n+]1CC)C(C)=O.[I-]	0.024 mg/kg		
	CCCCCCCCCCCCCCCCCNC(=O)OCCSCCOC(=O)N(Cc1cccc[n+]1CC)C(C)=O [listing 1 of 3 here]		5.6 nM	
160 nM	CCCCCCCCCCCCCCCCCCCCOC(=O)N(Cc1cccc[n+]1CC)C(C)=O.[I-]	0.33 mg/kg		
27 nM	CCCCCCCCCCCCCCCCCNC(=O)OCC[S+]([O-])CCOC(=O)N(Cc1cccc[n+]1CC)C(C)=O.[I-] (centres undefined)	0.025 mg/kg		
11 nM	CCCCCCCCCCCCCCCCCNC(=O)OCCS(=O)(=O)CCOC(=O)N(Cc1cccc[n+]1CC)C(C)=O.[I-]	0.019 mg/kg		
1300 nM	CC[n+]1ccccc1CN(C(C)=O)C(=O)OCCOCCOC(=O)NCCCc1ccccc1			
	CCCCCCCCCCCCCCCCCCNC(=O)OCC(COC(=O)N(Cc1cccc[n+]1CC)C(C)=O)OC.[I-] (centres undefined)	0.011 mg/kg	11 nM	
23 nM	CCCCCCCCCCCCCCCCCCNC(=O)OCCCOC(=O)N(Cc1cccc[n+]1CC)C(C)=O.[I-]	0.02 mg/kg		
55 nM	CCCCCCCCCCCCCCCCCNC(=O)OCCOCCOC(=O)N(Cc1cccc[n+]1C)C(C)=O			
23 nM	CCCCCCCCCCCCCCCNC(=O)OCCOCCOC(=O)N(Cc1cccc[n+]1CC)C(=O)OCC			
7.5 nM	CCCCCCCCCCCCCCCNC(=O)OCC1COC(COC(=O)N(Cc2cccc[n+]2CC)C(C)=O)O1.[I-] (centres undefined)	0.085 mg/kg		
	CCCCCCCCCCCCCCCCCNC(=O)OCCSCCOC(=O)N(Cc1cccc[n+]1CC)C(C)=O [listing 2 of 3 here]		12 nM	
24 nM	CCCCCCCCCCCCCCCNC(=O)OCCCCCOC(=O)N(Cc1cccc[n+]1CC)C(C)=O			
190 nM	CCSCCOC(=O)N(Cc1cccc[n+]1CC)C(C)=O.[I-]	0.37 mg/kg		

IC50 ([1]; Oryctolagus cuniculus)	SMILES	ED50 [2]	IC50 [1]	ED50 [3]
15 nM	CCCCCCCCCCCCCCCCCCOCCSCCOC(=O)N(Cc1cccc[n+]1CC)C(C)=O			
5.1 nM	CCCCCCCCCCCCCCCCOCCSCCOC(=O)N(Cc1cccc[n+]1CC)C(C)=O			
8.8 nM	CCCCCCCCCCCCCCCCCNC(=O)OCCOCCOC(=O)N(Cc1cccc[n+]1CC)C(=O)OCC			
230 nM	CCCCCCCCCCCCCCCNC(=O)OCCOCCOC(=O)N(Cc1cccc[n+]1CCC)C(C)=O			
9.1 nM	CCCCCCCCCCCCCCCCCNC(=O)OCCSCCOC(=O)N(Cc1cccc[n+]1CC)C(=O)c1ccccc1OC.[I-]	0.019 mg/kg		
1400 nM	CCCCCCCCCCCCCCCCCCCCCCOC(=O)N(Cc1cccc[n+]1CC)C(C)=O.[I-]	0.53 mg/kg		
18 nM	CCCCCCCCCCCCCCCCCNC(=O)OCCSCCOC(=O)N(Cc1cccc[n+]1CC)C(=O)OCC.[I-]	0.028 mg/kg		
12000 nM	CCCCCCCCCCCCCCCNC(=O)OCCOCCOC(=O)CCCCC[n+]1ccsc1.Cc1ccc(S(=O)(=O)[O-])cc1	> 5 mg/kg		
14 nM	CCCCCCCCCCCCCCCCNC(=O)OCCSCCOC(=O)N(Cc1cccc[n+]1CC)C(C)=O.[I-]	0.01 mg/kg		
12 nM	CCCCCCCCCCCCCCCNC(=O)OCCOCCOCCOC(=O)N(Cc1cccc[n+]1CC)C(C)=O.[I-]	0.028 mg/kg		
8.4 nM	CCCCCCCCCCCCCCCNC(=O)OCCSCCOC(=O)N(Cc1cccc[n+]1CC)C(C)=O.[I-]	0.04 mg/kg		
22 nM	CCCCCCCCCCCCCCCNC(=O)OCCOCCOC(=O)N(Cc1cccc[n+]1CC)C(C)=O			
26 nM	CCCCCCCCCCCCCCCNC(=O)OCC1OCC(COC(=O)N(Cc2cccc[n+]2CC)C(C)=O)O1.[I-] (centres undefined)	0.11 mg/kg		
24000 nM	CCOC(=O)N(Cc1cccc[n+]1CC)C(C)=O.[I-]	> 5 mg/kg		
2000 nM	CC[n+]1ccccc1CN(C(C)=O)C(=O)OCCOCCOC(=O)NCC1CCCCC1			
870 nM	CCCCCCCCCCCCCCCCCCOC(=O)N(Cc1cccc[n+]1CC)C(C)=O.[I-]	0.17 mg/kg		
	CCCCCCCCCCCCCCCCCNC(=O)OCCSCCOC(=O)N(Cc1cccc[n+]1CC)C(C)=O [listing 3 of 3 here]		8.6 nM	
5.9 nM	CCCCCCCCCCCCCCCCCCNC(=O)OCCSCCOC(=O)N(Cc1cccc[n+]1CC)C(C)=O.[I-]	0.015 mg/kg		
12 nM	CCCCCCCCCCCCCCCCCCNC(=O)OCC(COC(=O)N(Cc1cccc[n+]1CC)C(C)=O)OC.[Cl-] (centres undefined) [CV-6209]			0.0078 mg/kg
